Experimental data as given in ChEMBL document CHEMBL3112482, “Nonclassical antifolates, part 5. Benzodiazepine analogs as a new class of DHFR inhibitors: synthesis, antitumor testing and molecular modeling study” (Eur J Med Chem, 2014).

How the values were obtained:
MCF7 = experiment: Growth inhibition of human MCF7 cells at 10 uM after 48 hrs; assay type: functional; conditions: MCF7, 48 h, read-out: GI
How it was run: (§1)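 Single-dose primary screen in the NCI 60 human tumour cell line panel, run at the NCI facility. The panel covers nine subpanels: leukaemia, non-small cell lung, colon, CNS, melanoma, ovarian, renal, prostate and breast. Read-out was percent growth of treated cells, shown as a mean graph and reported as percent growth inhibition.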

NCI-H322M = experiment: Growth inhibition of human NCI-H322M cells at 10 uM after 48 hrs; assay type: functional; conditions: read-out: GI; how it was run: as §1
[1] = Growth inhibition of human UO31 cells at 10 uM after 48 hrs; assay type: functional; conditions: UO-31, 48 h, read-out: GI
How it was run: (§2)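 NCI 60-cell-line disease-oriented human tumor panel, single-dose primary screen at 10 µM. Data given as mean-graph percent growth of treated cells, reported as percent growth inhibition (GI %).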

CAKI-1 = experiment: Growth inhibition of human CAKI-1 cells at 10 uM after 48 hrs; assay type: functional; conditions: CAKI-1, 48 h, read-out: GI; how it was run: as §1
SR = experiment: Growth inhibition of human SR cells at 10 uM after 48 hrs; assay type: functional; conditions: read-out: GI; how it was run: as §2
[2] = Growth inhibition of human SF539 cells at 10 uM after 48 hrs; assay type: functional; conditions: SF-539, 48 h, read-out: GI; how it was run: as §2
[3] = Growth inhibition of human NCI-ADR-RES cells at 10 uM after 48 hrs; assay type: functional; conditions: read-out: GI; how it was run: as §1
[4] = Growth inhibition of human Hs 578T cells at 10 uM after 48 hrs; assay type: functional; conditions: read-out: GI; how it was run: as §1
DU-145 = experiment: Growth inhibition of human DU145 cells at 10 uM after 48 hrs; assay type: functional; conditions: DU-145, 48 h, read-out: GI; how it was run: as §1
MDA-MB-435 = experiment: Growth inhibition of human MDA-MB-435 cells at 10 uM after 48 hrs; assay type: functional; conditions: MDA-MB-435, 48 h, read-out: GI; how it was run: as §1
[5] = Cytotoxicity against human prostate cancer cells at 10 uM after 48 hrs; assay type: functional; conditions: Cancer cell lines
[6] = Cytotoxicity against human colon cancer cells at 10 uM after 48 hrs; assay type: functional; conditions: Cancer cell lines; for CC50: read-out: LC50 (the source's name); how it was run: as §1
[7] = Growth inhibition of human OVCAR4 cells at 10 uM after 48 hrs; assay type: functional; conditions: OVCAR-4, 48 h, read-out: GI; how it was run: as §1
PC-3 = experiment: Growth inhibition of human PC3 cells at 10 uM after 48 hrs; assay type: functional; conditions: PC-3, 48 h, read-out: GI; how it was run: as §1
COLO 205 = experiment: Growth inhibition of human COLO205 cells at 10 uM after 48 hrs; assay type: functional; conditions: COLO 205, 48 h, read-out: GI; how it was run: as §1
K562 = experiment: Growth inhibition of human K562 cells at 10 uM after 48 hrs; assay type: functional; conditions: K562, 48 h, read-out: GI; how it was run: as §1
SF-268 = experiment: Growth inhibition of human SF268 cells at 10 uM after 48 hrs; assay type: functional; conditions: SF-268, 48 h, read-out: GI; how it was run: as §2
Dihydrofolate reductase = biological target: T1, Dihydrofolate reductase (Bos taurus, UniProt P00376); experiment: Inhibition of bovine liver DHFR measured for every 1 min of 10 mins
T1 sequence (P00376 whole entry): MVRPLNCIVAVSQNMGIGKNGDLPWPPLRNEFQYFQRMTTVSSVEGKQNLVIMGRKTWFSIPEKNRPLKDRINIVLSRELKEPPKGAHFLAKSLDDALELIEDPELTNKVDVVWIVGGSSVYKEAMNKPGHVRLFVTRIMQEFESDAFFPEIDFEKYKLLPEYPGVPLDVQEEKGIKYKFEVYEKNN

[8] = Growth inhibition of human UACC257 cells at 10 uM after 48 hrs; assay type: functional; conditions: UACC-257, 48 h, read-out: GI; how it was run: as §2
MDA-MB-231 = experiment: Growth inhibition of human MDA-MB-231 cells at 10 uM after 48 hrs; assay type: functional; conditions: MDA-MB-231, 48 h, read-out: GI; how it was run: as §1
SK-OV-3 = experiment: Growth inhibition of human SKOV3 cells at 10 uM after 48 hrs; assay type: functional; conditions: SK-OV-3, 48 h, read-out: GI; how it was run: as §2
SW-620 = experiment: Growth inhibition of human SW620 cells at 10 uM after 48 hrs; assay type: functional; conditions: SW-620, 48 h, read-out: GI; how it was run: as §2
CCRF-CEM = experiment: Growth inhibition of human CCRF-CEM cells at 10 uM after 48 hrs; assay type: functional; conditions: read-out: GI; how it was run: as §1
[9] = Cytotoxicity against human breast cancer cells at 10 uM after 48 hrs; assay type: functional; conditions: Cancer cell lines; how it was run: as §1
[10] = Cytotoxicity against human renal cancer cells at 10 uM after 48 hrs; assay type: functional; conditions: Cancer cell lines
TK-10 = experiment: Growth inhibition of human TK10 cells at 10 uM after 48 hrs; assay type: functional; conditions: TK-10, 48 h, read-out: GI; how it was run: as §2
SK-MEL-2 = experiment: Growth inhibition of human SK-MEL-2 cells at 10 uM after 48 hrs; assay type: functional; conditions: SK-MEL-2, 48 h, read-out: GI; how it was run: as §2
MOLT-4 = experiment: Growth inhibition of human MOLT4 cells at 10 uM after 48 hrs; assay type: functional; conditions: MOLT-4, 48 h, read-out: GI; how it was run: as §1
NCI-H23 = experiment: Growth inhibition of human NCI-H23 cells at 10 uM after 48 hrs; assay type: functional; conditions: NCI-H23, 48 h, read-out: GI; how it was run: as §1
SNB-19 = experiment: Growth inhibition of human SNB19 cells at 10 uM after 48 hrs; assay type: functional; conditions: SNB-19, 48 h, read-out: GI; how it was run: as §2
[11] = Growth inhibition of human OVCAR5 cells at 10 uM after 48 hrs; assay type: functional; conditions: OVCAR-5, 48 h, read-out: GI; how it was run: as §1
[12] = Growth inhibition of human EKVX cells at 10 uM after 48 hrs; assay type: functional; conditions: read-out: GI; how it was run: as §1
OVCAR-8 = experiment: Growth inhibition of human OVCAR8 cells at 10 uM after 48 hrs; assay type: functional; conditions: OVCAR-8, 48 h, read-out: GI; how it was run: as §1
T47D = experiment: Growth inhibition of human T47D cells at 10 uM after 48 hrs; assay type: functional; conditions: read-out: GI; how it was run: as §2
[13] = Cytotoxicity against human CNS cancer cells at 10 uM after 48 hrs; assay type: functional; conditions: Cancer cell lines; for CC50: read-out: LC50 (the source's name)
SNB-75 = experiment: Growth inhibition of human SNB75 cells at 10 uM after 48 hrs; assay type: functional; conditions: SNB-75, 48 h, read-out: GI; how it was run: as §2
SK-MEL-28 = experiment: Growth inhibition of human SK-MEL-28 cells at 10 uM after 48 hrs; assay type: functional; conditions: SK-MEL-28, 48 h, read-out: GI; how it was run: as §2
A498 = experiment: Growth inhibition of human A498 cells at 10 uM after 48 hrs; assay type: functional; conditions: A498, 48 h, read-out: GI; how it was run: as §1

`COc1cc(/C=C2\CCCC3=C(c4cc(OC)c(OC)c(OC)c4)Nc4ccccc4N=C32)cc(OC)c1OC` showed an inhibition of growth at 10 µM (MCF7) of 63.1%, an inhibition of growth at 10 µM (NCI-H322M) of under 30% and an inhibition of growth at 10 µM [1] of 94.4%. The inhibition of growth at 10 µM (CAKI-1) was 93.5%, the inhibition of growth at 10 µM (SR) was 97.3% and the inhibition of growth at 10 µM [2] was 64.9%. For the same compound, the inhibition of growth at 10 µM [3] was 94.1%, the inhibition of growth at 10 µM [4] was 46.8% and the inhibition of growth at 10 µM (DU-145) was 95.1%. The inhibition of growth at 10 µM (MDA-MB-435) was 96.8%, the GI50 [5] was 2.3 µM and the LC50 [5] was over 100 µM. It also gave a TGI [5] of 53.4 µM, a GI50 [6] of 1.6 µM and a TGI [6] of 5.2 µM. It also gave a CC50 [6] of 36.4 µM, an inhibition of growth at 10 µM [7] of 66.5% and an inhibition of growth at 10 µM (PC-3) of 61.8%. For the same compound, the inhibition of growth at 10 µM (COLO 205) was 99.8%, the inhibition of growth at 10 µM (K562) was 94.7% and the inhibition of growth at 10 µM (SF-268) was 74%. It also gave an IC50 (Dihydrofolate reductase) of 0.09 µM, an inhibition of growth at 10 µM [8] of 83.8% and an inhibition of growth at 10 µM (MDA-MB-231) of 75.9%. It also gave an inhibition of growth at 10 µM (SK-OV-3) of 54.6%, an inhibition of growth at 10 µM (SW-620) of 94.3% and an inhibition of growth at 10 µM (CCRF-CEM) of 95.7%. It also gave a GI50 [9] of 2.9 µM, an LC50 (concentration killing 50% of cells) [9] of 89.4 µM and a TGI [9] of 48.2 µM. For the same compound, the CC50 [10] was 68.4 µM, the GI50 [10] was 2.3 µM and the TGI [10] was 20 µM. It also gave an inhibition of growth at 10 µM (TK-10) of under 30%, an inhibition of growth at 10 µM (SK-MEL-2) of 82.1% and an inhibition of growth at 10 µM (MOLT-4) of 99.4%. For the same compound, the inhibition of growth at 10 µM (NCI-H23) was 91.5%, the inhibition of growth at 10 µM (SNB-19) was 35.6% and the inhibition of growth at 10 µM [11] was 83.5%. It also gave an inhibition of growth at 10 µM [12] of 40.2%, an inhibition of growth at 10 µM (OVCAR-8) of 81.4% and an inhibition of growth at 10 µM (T47D) of 76.2%. It also gave a GI50 [13] of 6.8 µM, a TGI [13] of 94.3 µM and a CC50 [13] of over 100 µM. The inhibition of growth at 10 µM (SNB-75) was 45.5% and the inhibition of growth at 10 µM (SK-MEL-28) was 70.6%.

In the case of `COc1cc(/C=C2\CCCc3c2nc(N)nc3-c2cc(OC)c(OC)c(OC)c2)cc(OC)c1OC`, the inhibition of growth at 10 µM (MCF7) is reported as 57%, the inhibition of growth at 10 µM (NCI-H322M) is reported as under 30% and the inhibition of growth at 10 µM [1] is reported as 65.7%. It also gave an inhibition of growth at 10 µM (SR) of 99%, an inhibition of growth at 10 µM [2] of 74.1% and an inhibition of growth at 10 µM [3] of 96.1%. For the same compound, the inhibition of growth at 10 µM [4] was 63%, the GI50 [5] was 2.7 µM and the LC50 [5] was over 100 µM. For the same compound, the TGI [5] was over 100 µM, the GI50 [6] was 1.1 µM and the TGI [6] was 2.6 µM. For the same compound, the CC50 [6] was 68.3 µM, the inhibition of growth at 10 µM [7] was 73.1% and the inhibition of growth at 10 µM (PC-3) was 74.1%. It also gave an inhibition of growth at 10 µM (K562) of 93.6%, an inhibition of growth at 10 µM (SF-268) of 84.9% and an IC50 (Dihydrofolate reductase) of 21 µM. The inhibition of growth at 10 µM (MDA-MB-231) was 71.1%, the inhibition of growth at 10 µM (SK-OV-3) was 92.8% and the inhibition of growth at 10 µM (CCRF-CEM) was 97.1%. For the same compound, the GI50 [9] was 2 µM, the LC50 (concentration killing 50% of cells) [9] was over 100 µM and the TGI [9] was 69.2 µM. For the same compound, the CC50 [10] was over 100 µM, the GI50 [10] was 1.8 µM and the TGI [10] was 20.8 µM. It also gave an inhibition of growth at 10 µM (TK-10) of under 30%, an inhibition of growth at 10 µM (NCI-H23) of 88.4% and an inhibition of growth at 10 µM (SNB-19) of 38.5%. For the same compound, the inhibition of growth at 10 µM [11] was 93.2%, the inhibition of growth at 10 µM [12] was 44% and the inhibition of growth at 10 µM (T47D) was 72.5%. It also gave a GI50 [13] of 3.3 µM, a TGI [13] of over 100 µM and a CC50 [13] of over 100 µM. The inhibition of growth at 10 µM (A498) was 99.5%, the inhibition of growth at 10 µM (SNB-75) was 54.3% and the inhibition of growth at 10 µM (SK-MEL-28) was 75.1%.
